We go through 18 compounds from ChEMBL document CHEMBL1926611, “Synthesis and biological evaluation of 4-[3-chloro-4-(3-fluorobenzyloxy)anilino]-6-(3-substituted-phenoxy)pyrimidines as dual EGFR/ErbB-2 kinase inhibitors” (Bioorg Med Chem, 2012).

As a reminder, the IC50 is the concentration that inhibits the measured activity by half. A lower IC50 goes with inhibition by little substance.

Experiment [1] concerns the target Epidermal growth factor receptor (Homo sapiens, UniProt P00533). Description: Inhibition of human EGFR preincubated 2 hrs prior addition of ATP by HTRF assay.
Experiment [2] has as its target Receptor tyrosine-protein kinase erbB-2 (Homo sapiens, UniProt P04626). Description: Inhibition of human ErbB2 preincubated for 2 hrs prior addition of ATP by HTRF assay. The method, boiled down: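 Wild-type ErbB-2(676–1255) was used in an HTRF KinEASE-TK format. Kinase, substrate peptide and inhibitor were combined, and ATP started the reaction. Detection used Eu-cryptate anti-phosphotyrosine antibody plus XL665-streptavidin, with time-resolved FRET read after 320 excitation. The emission ratio across ten concentrations (0.01–10,000 nM, including no inhibitor) gave IC50, with duplicate reactions and ≥2 independent determinations.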

In experiment [3] the test system is A-431. Description: Cytotoxicity against human A431 cells overexpressing EGFR after 72 hrs by MTT assay. Conditions: A-431, 72 h. (Formazan colour is commonly taken as a measure of viable cells.)
Experiment [4] relates to SK-OV-3. Kind of experiment: Cytotoxicity against human SKOV3 cells overexpressing ErbB2 after 72 hrs by MTT assay. Conditions: SK-OV-3, 72 h.

A value given as a limit tells only on which side of the number the result lay.

Chain of Receptor tyrosine-protein kinase erbB-2 (P04626 whole entry): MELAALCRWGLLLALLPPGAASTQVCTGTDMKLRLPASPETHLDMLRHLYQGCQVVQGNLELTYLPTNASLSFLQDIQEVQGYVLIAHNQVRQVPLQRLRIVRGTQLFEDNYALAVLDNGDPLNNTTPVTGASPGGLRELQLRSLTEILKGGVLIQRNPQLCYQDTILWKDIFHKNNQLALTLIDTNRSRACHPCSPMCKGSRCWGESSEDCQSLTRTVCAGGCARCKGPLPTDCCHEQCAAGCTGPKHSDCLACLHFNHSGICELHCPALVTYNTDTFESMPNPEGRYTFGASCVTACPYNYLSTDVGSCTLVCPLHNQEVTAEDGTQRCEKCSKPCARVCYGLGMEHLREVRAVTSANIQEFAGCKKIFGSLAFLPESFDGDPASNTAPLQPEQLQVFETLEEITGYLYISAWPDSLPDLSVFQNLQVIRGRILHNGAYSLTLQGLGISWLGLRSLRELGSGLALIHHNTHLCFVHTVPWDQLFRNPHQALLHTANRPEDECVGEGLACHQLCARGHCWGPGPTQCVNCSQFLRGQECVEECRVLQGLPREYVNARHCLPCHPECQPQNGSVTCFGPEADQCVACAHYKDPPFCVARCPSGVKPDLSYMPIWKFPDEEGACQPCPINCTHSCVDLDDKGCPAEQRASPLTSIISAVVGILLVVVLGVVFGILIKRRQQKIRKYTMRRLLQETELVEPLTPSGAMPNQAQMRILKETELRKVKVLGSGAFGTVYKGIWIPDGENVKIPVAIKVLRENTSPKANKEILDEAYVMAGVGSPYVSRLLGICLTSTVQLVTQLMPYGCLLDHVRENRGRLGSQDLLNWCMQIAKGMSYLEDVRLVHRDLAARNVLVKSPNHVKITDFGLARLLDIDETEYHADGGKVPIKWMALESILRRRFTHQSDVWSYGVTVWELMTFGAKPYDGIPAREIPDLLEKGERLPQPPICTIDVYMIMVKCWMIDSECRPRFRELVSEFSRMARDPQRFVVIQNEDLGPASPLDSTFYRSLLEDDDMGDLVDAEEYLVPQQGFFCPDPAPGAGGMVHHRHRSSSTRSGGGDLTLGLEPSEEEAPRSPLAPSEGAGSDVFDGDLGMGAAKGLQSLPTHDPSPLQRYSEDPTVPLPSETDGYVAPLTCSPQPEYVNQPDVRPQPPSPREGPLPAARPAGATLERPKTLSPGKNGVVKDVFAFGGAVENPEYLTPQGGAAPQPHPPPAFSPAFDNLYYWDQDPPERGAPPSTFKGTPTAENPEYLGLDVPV
Chain of Epidermal growth factor receptor (P00533 whole entry): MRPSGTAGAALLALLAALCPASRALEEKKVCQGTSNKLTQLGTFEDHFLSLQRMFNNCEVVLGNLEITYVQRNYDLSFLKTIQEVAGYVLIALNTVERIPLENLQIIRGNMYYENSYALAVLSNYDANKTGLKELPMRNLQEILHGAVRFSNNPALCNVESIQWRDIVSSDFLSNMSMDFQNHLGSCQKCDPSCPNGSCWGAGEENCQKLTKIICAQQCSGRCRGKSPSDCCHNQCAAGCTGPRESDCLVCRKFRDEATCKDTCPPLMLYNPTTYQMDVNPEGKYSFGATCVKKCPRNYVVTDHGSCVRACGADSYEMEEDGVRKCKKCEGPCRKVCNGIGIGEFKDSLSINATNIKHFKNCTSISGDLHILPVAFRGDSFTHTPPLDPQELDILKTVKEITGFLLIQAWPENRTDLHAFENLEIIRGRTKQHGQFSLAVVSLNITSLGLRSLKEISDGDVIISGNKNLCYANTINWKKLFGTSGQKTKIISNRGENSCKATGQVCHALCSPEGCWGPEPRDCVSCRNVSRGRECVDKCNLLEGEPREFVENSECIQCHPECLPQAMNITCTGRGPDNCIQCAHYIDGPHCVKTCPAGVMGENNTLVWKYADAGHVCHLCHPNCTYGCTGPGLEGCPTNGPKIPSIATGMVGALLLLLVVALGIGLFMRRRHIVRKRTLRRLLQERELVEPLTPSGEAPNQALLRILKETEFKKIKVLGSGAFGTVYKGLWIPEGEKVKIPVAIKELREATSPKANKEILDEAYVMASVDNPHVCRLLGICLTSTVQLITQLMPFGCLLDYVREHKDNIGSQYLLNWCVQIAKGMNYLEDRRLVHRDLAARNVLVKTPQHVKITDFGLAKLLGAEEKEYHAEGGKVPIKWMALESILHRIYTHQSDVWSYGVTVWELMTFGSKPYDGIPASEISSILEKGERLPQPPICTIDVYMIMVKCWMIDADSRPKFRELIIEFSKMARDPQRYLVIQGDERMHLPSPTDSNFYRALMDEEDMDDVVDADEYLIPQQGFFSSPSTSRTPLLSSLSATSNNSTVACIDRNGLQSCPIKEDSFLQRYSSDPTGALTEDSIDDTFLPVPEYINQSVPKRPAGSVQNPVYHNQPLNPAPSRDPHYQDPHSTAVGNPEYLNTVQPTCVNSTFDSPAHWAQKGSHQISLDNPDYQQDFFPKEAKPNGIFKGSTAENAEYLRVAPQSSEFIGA

Consider `O=[N+]([O-])c1cccc(Oc2cc(Nc3ccc(OCc4cccc(F)c4)c(Cl)c3)ncn2)c1`, for which the IC50 was 1.2 µM in experiment [1], 2.42 µM in experiment [2], 10.4 µM in experiment [3] and over 30 µM in experiment [4].
The like results for `Nc1cccc(Oc2cc(Nc3ccc(OCc4cccc(F)c4)c(Cl)c3)ncn2)c1` were, in that order, 0.473 µM, 0.559 µM, 8.92 µM and 12.2 µM.
With `CC(=O)Nc1cccc(Oc2cc(Nc3ccc(OCc4cccc(F)c4)c(Cl)c3)ncn2)c1`, the IC50 in experiment [1] is 0.108 µM; in experiment [2], 0.135 µM; in experiment [3], 12 µM; in experiment [4], 3.95 µM.
For `C=CC(=O)Nc1cccc(Oc2cc(Nc3ccc(OCc4cccc(F)c4)c(Cl)c3)ncn2)c1` the same measures were 0.037 µM, 0.029 µM, 3.25 µM and 0.89 µM.
For `CCOC(=O)/C=C/C(=O)Nc1cccc(Oc2cc(Nc3ccc(OCc4cccc(F)c4)c(Cl)c3)ncn2)c1`, the IC50 in experiment [1] was 0.129 µM; in experiment [2], 0.196 µM; in experiment [3], 7 µM; in experiment [4] it was 1.29 µM.
For `CCOC(=O)CNc1cccc(Oc2cc(Nc3ccc(OCc4cccc(F)c4)c(Cl)c3)ncn2)c1`, the IC50 in experiment [2] is 0.219 µM; in experiment [4], 9.18 µM.
As for `N#CCC(=O)Nc1cccc(Oc2cc(Nc3ccc(OCc4cccc(F)c4)c(Cl)c3)ncn2)c1`, the IC50 was determined as 0.048 µM in experiment [1], 0.038 µM in experiment [2], 5.17 µM in experiment [3] and 8.42 µM in experiment [4].
For `O=C(Nc1cccc(Oc2cc(Nc3ccc(OCc4cccc(F)c4)c(Cl)c3)ncn2)c1)c1ccc([N+](=O)[O-])cc1` the same measures were over 10 µM, over 10 µM, 6.72 µM and 10.2 µM.
With `Nc1cc(Nc2cccc(Oc3cc(Nc4ccc(OCc5cccc(F)c5)c(Cl)c4)ncn3)c2)ncn1`, the IC50 in experiment [1] is 0.061 µM; in experiment [2] it was 0.042 µM; in experiment [3], 4.24 µM; in experiment [4], 0.71 µM.
As for `Fc1cccc(COc2ccc(Nc3cc(Oc4cccc(NCc5ccccc5)c4)ncn3)cc2Cl)c1`, the IC50 was over 10 µM in experiment [1], over 10 µM in experiment [2], 3.11 µM in experiment [3] and 17.9 µM in experiment [4].
Turning to `O=C(/C=C/c1ccccc1)Nc1cccc(Oc2cc(Nc3ccc(OCc4cccc(F)c4)c(Cl)c3)ncn2)c1`, the IC50 came to 1.67 µM in experiment [1], 3.74 µM in experiment [2], 11.2 µM in experiment [3] and 20.7 µM in experiment [4].
The like results for `O=C(COc1ccccc1)Nc1cccc(Oc2cc(Nc3ccc(OCc4cccc(F)c4)c(Cl)c3)ncn2)c1` were, in that order, 0.065 µM, 0.079 µM, 14.9 µM and 9.1 µM.
Regarding `O=C(Cc1cc(F)c(F)cc1F)Nc1cccc(Oc2cc(Nc3ccc(OCc4cccc(F)c4)c(Cl)c3)ncn2)c1`, the IC50 came out at 0.627 µM in experiment [1], 0.834 µM in experiment [2], 9.29 µM in experiment [3] and 26.1 µM in experiment [4].
The like results for `O=C(/C=C/c1ccc(F)cc1)Nc1cccc(Oc2cc(Nc3ccc(OCc4cccc(F)c4)c(Cl)c3)ncn2)c1` were, in that order, 0.821 µM, 1.29 µM, 18.1 µM and over 30 µM.
For the compound `COc1ccc(/C=C/C(=O)Nc2cccc(Oc3cc(Nc4ccc(OCc5cccc(F)c5)c(Cl)c4)ncn3)c2)cc1OC`, the IC50 in experiment [1] is 0.523 µM; in experiment [2], 1.23 µM; in experiment [3], over 20 µM; in experiment [4] it was over 30 µM.
In the case of `O=C(COc1cc(F)c(F)c(F)c1)Nc1cccc(Oc2cc(Nc3ccc(OCc4cccc(F)c4)c(Cl)c3)ncn2)c1`, the IC50 in experiment [1] was 0.721 µM; in experiment [2] it was 2.14 µM; in experiment [3], 13.2 µM; in experiment [4], over 30 µM.
Take `COc1ccc(OCC(=O)Nc2cccc(Oc3cc(Nc4ccc(OCc5cccc(F)c5)c(Cl)c4)ncn3)c2)cc1OC`: the IC50 is over 10 µM in experiment [1], over 10 µM in experiment [2] and 6.42 µM in experiment [3].
The compound `CS(=O)(=O)CCNCc1ccc(-c2ccc3ncnc(Nc4ccc(OCc5cccc(F)c5)c(Cl)c4)c3c2)o1` [LAPATINIB] displayed a half-maximal inhibitory concentration (IC50) in experiment [4] of 2.99 µM.
